The source of these data is paper PMC10938441 (ACS Omega, 2024).

Data set [1] has as its system SARS-CoV-2. The class given is cell-based, SARS-CoV-2 B.1 lineage. Particulars: correlation between anti-SARS-CoV-2 activity (EC50) and HepG2 cytotoxicity (CC50).
Data set [2] can be described thus: Cytotoxicity, MTT reduction assay in HepG2 cells. The class given is cell-based. As to conditions: human, HepG2 cells, CC50 (HepG2). An outline of the steps: (§1)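 HepG2 cells grown at 37 °C, 5% CO2 in DMEM with streptomycin (40 mg/L) and 10% heat-inactivated FBS. Seeded at 1 × 10^3 cells/well, then exposed to serial dilutions of test compound for 72 h, each concentration in triplicate. MTT added for 4 h; formazan dissolved in isopropanol, read at OD570. Viability expressed as % of vehicle control; CC50 fitted from % viability vs log concentration.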

Data set [3] can be described thus: Cytotoxicity, methylene blue staining in Calu-3 cells. Type of data set: cell-based. As to conditions: human, Calu-3 cell monolayers. The essentials:
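Calu-3 monolayers (2 × 10^4 cells/well) exposed to test compound at several concentrations for 72 h at 37 °C, 5% CO2, triplicate per concentration. Cells PBS-washed, then fixed and stained 1 h at 37 °C with HBSS + 1.25% glutaraldehyde + 0.6% methylene blue. Rinsed with water; dye eluted 15 min at room temperature (50% ethanol, 49% PBS, 1% acetic acid); A660 read. CC50 fitted from % viability vs log concentration.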

Data set [4] has as its system HepG2 cell lines. The data set can be described thus: Cytotoxicity, MTT reduction assay in HepG2 cells. Particulars: read-out: CC50 (HepG2), 72 h. The class given is cell-based. The essentials: as §1

`CC(C)=CCC1=C(O)C(=O)c2ccccc2C1=O` [lapachol] had a selectivity index in data set [1] of 47 ± 7. The CC50 at 72 h in data set [2] stood at 71 ± 9 µM; in data set [3], 67 ± 2 µM.
For the molecule `Cc1c(-c2ccc(-c3ccccc3F)cc2)nc2ccc(F)cc2c1C(=O)O` [brequinar], the half-maximal cytotoxic concentration (CC50) at 72 h in data set [2] was determined as 17 ± 4 µM; in data set [3] it was 48 ± 2 µM.
Turning to `C/C(O)=C(\C#N)C(=O)Nc1ccc(C(F)(F)F)cc1` [teriflunomide], the cytotoxic concentration (CC50) in data set [4] came to 160 ± 20 µM. Also, the half-maximal cytotoxic concentration (CC50) at 72 h in data set [2] is 164 µM; in data set [3], 59 ± 2 µM.
